≈ marks a conversion by molar mass, not a printed value. Where a name gives a salt, the structure may show the parent alone.

The first experiment has as its system Saccharomyces cerevisiae. As to the kind of experiment: Antifungal activity against Saccharomyces cerevisiae W303-1B at 0.5*10^5 initial cell density after 48 hrs by broth microdilution assay. The class given is functional. In short, it runs like this: (§1)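 Same yeast microdilution protocol (W303-1B, RPMI 1640/0.165 M MOPS pH 7.0 with required amino acids, 30 °C, DMSO stocks diluted into medium), but initial inoculum raised in 10-fold steps within 0.5 · 10³–0.5 · 10⁶ cells/mL. MIC taken visually after 48 h as lowest concentration with no detectable growth; triplicates, two independent experiments.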
As usually defined, the MIC is the lowest concentration found to suppress growth. Higher therefore signals a need for much substance. The molecule `CC/N=c1/cc2oc3cc(NCCCC(=O)OCC)c4ccccc4c3nc-2cc1C` displayed an MIC of 7.5 µM (≈ 3.13 µg/mL). The same measure, in the same setting: in the case of `CC/N=c1/cc2oc3cc(NCCCCl)c4ccccc4c3nc-2cc1C` it was 7.5 µM (≈ 2.85 µg/mL).

A further experiment concerns Saccharomyces cerevisiae. As to the kind of experiment: Antifungal activity against Saccharomyces cerevisiae W303-1B at 0.5*10^6 initial cell density after 48 hrs by broth microdilution assay. In kind it is functional. In short, it runs like this: as §1
(In general: Broth dilution looks for growth in wells or tubes with falling amounts of substance.)
In turn, `CC/N=c1/cc2oc3cc(NCCCC(=O)OCC)c4ccccc4c3nc-2cc1C` gave an MIC of 30 µM (≈ 12.5 µg/mL). Same read-out and setting: with `CC/N=c1/cc2oc3cc(NCCCCl)c4ccccc4c3nc-2cc1C` the figure was 15 µM (≈ 5.7 µg/mL).

Another experiment relates to Saccharomyces cerevisiae. Kind of experiment: Antifungal activity against Saccharomyces cerevisiae W303-1B after 48 hrs by broth microdilution assay. In kind it is functional. In short, it runs like this: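 NCCLS M27-A broth microdilution; S. cerevisiae W303-1B ([…], ade2, his3, leu2, trp1, ura3) at 0.5 · 10³ cells/mL initial density in RPMI 1640 with 0.165 M MOPS, pH 7.0, plus required amino acids; 30 °C. DMSO stocks diluted into medium. MIC read visually at 48 h as lowest concentration giving no detectable growth; triplicates, two independent experiments.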
`CC/N=c1/cc2oc3cc(NCCC(=O)NC(C)C(=O)OC)c4ccccc4c3nc-2cc1C` (stereo unspecified) yielded an MIC of 30 µM (≈ 13.8 µg/mL). On the same count and under the same terms, with `CC/N=c1/cc2oc3cc(NCCCCl)c4cc5ccccc5cc4c3nc-2cc1C` the figure was 15 µM (≈ 6.45 µg/mL); with `C[N+](C)=c1ccc2nc3c(cc(NCCCO)c4ccccc43)oc-2c1`, 120 µM.

Turning to `CC/N=c1/cc2oc3cc(NCCC(=O)NC(C(=O)OC)C(C)C)c4ccccc4c3nc-2cc1C` (stereo unspecified), the MIC turned out to be 30 µM (≈ 14.7 µg/mL). Regarding `CC/N=c1/cc2oc3cc(NCCCC(=O)OCC)c4ccccc4c3nc-2cc1C`, the MIC came to 7.5 µM (≈ 3.13 µg/mL). Regarding `CC[N+](CC)=c1ccc2nc3c(cc(NCCC(=O)OC)c4ccccc43)oc-2c1`, the MIC is 15 µM. Regarding `CC/N=c1/cc2oc3cc(NCCCO)c4ccccc4c3nc-2cc1C`, the MIC came out at 60 µM (≈ 21.7 µg/mL).

`CC[N+](CC)=c1ccc2nc3c(cc(NCCCO)c4ccccc43)oc-2c1` showed an MIC of 120 µM. Same read-out and setting: with `CC/N=c1/cc2oc3cc(NCCC(=O)OC)c4ccccc4c3nc-2cc1C` the figure was 15 µM (≈ 5.84 µg/mL). The same measure, in the same setting: with `CC/N=c1/cc2oc3cc(NCCCC(=O)O)c4ccccc4c3nc-2cc1C` the figure was 120 µM (≈ 46.7 µg/mL); with `CC/N=c1/cc2oc3cc(NCCC(=O)OCC)c4ccccc4c3nc-2cc1C`, 15 µM (≈ 6.05 µg/mL).

Regarding `COC(=O)CCNc1cc2oc3cc(=[N+](C)C)ccc-3nc2c2ccccc12`, the MIC was above 120 µM. The molecule `CC/N=c1/cc2oc3cc(NCCCCl)c4ccccc4c3nc-2cc1C` had an MIC of 3.75 µM (≈ 1.42 µg/mL).

`CCOC(=O)CCNc1cc2oc3cc(=[N+](C)C)ccc-3nc2c2ccccc12`: the minimum inhibitory concentration (MIC) is 15 µM. Regarding `CC/N=c1/cc2oc3cc(N)c4ccccc4c3nc-2cc1C`, the MIC was 15 µM (≈ 4.55 µg/mL). Consider `CCCCCC/N=c1\ccc2nc3c(cc(Nc4ccccc4)c4ccccc43)oc-2c1`, for which the minimum inhibitory concentration (MIC) was above 120 µM. In the case of `CC[N+](CC)=c1ccc2nc3c(cc(NCCC(=O)O)c4ccccc43)oc-2c1`, the MIC was determined as 120 µM. On the same count and under the same terms, with `CC/N=c1/cc2oc3cc(NCCC(=O)NCC(=O)OC)c4ccccc4c3nc-2cc1C` the figure was 120 µM (≈ 53.6 µg/mL); with `CC/N=c1/cc2oc3cc(NCCC(=O)NC(Cc4ccccc4)C(=O)OC)c4ccccc4c3nc-2cc1C` (stereo unspecified), 15 µM (≈ 8.05 µg/mL). The molecule `CC/N=c1/cc2oc3cc(NCCCN)c4cc5ccccc5cc4c3nc-2cc1C` returned an MIC of 60 µM (≈ 24.6 µg/mL).

Molecule `C[N+](C)=c1ccc2nc3c(cc(NCCC(=O)O)c4ccccc43)oc-2c1` came in with an MIC above 120 µM. The same measure, in the same setting: in the case of `C[N+](C)=c1ccc2nc3c(cc(N)c4ccccc43)oc-2c1` it was above 120 µM; in that of `CC/N=c1/cc2oc3cc(N)c4cc5ccccc5cc4c3nc-2cc1C`, 30 µM (≈ 10.6 µg/mL). Molecule `CC/N=c1/cc2oc3cc(NCCN)c4ccccc4c3nc-2cc1C` returned an MIC of 120 µM (≈ 41.6 µg/mL). `CC/N=c1/cc2oc3cc(NCCCC(=O)NC(C(=O)OC)C(C)C)c4ccccc4c3nc-2cc1C` (stereo unspecified) registered a minimal inhibitory concentration (MIC) of 60 µM (≈ 30.2 µg/mL). Same read-out and setting: in the case of `CC/N=c1/cc2oc3cc(NCCNC(=O)C(NC(=O)OC(C)(C)C)C(C)C)c4ccccc4c3nc-2cc1C` (stereo unspecified) it was 15 µM (≈ 8.19 µg/mL); in that of `CC/N=c1/cc2oc3cc(NCCOC(=O)C(NC(=O)OC(C)(C)C)C(C)C)c4ccccc4c3nc-2cc1C` (stereo unspecified), 15 µM (≈ 8.2 µg/mL); in that of `CC/N=c1/cc2oc3cc(Nc4ccccc4)c4ccccc4c3nc-2cc1C`, above 120 µM. Molecule `CC/N=c1/cc2oc3cc(NCCCO)c4cc5ccccc5cc4c3nc-2cc1C` showed an MIC of 15 µM (≈ 6.17 µg/mL). Same read-out and setting: in the case of `CC/N=c1/cc2oc3cc(NCCCC(=O)OCC)c4cc5ccccc5cc4c3nc-2cc1C` it was 15 µM (≈ 7.01 µg/mL); in that of `CC/N=c1/cc2oc3cc(NCCO)c4ccccc4c3nc-2cc1C`, 30 µM (≈ 10.4 µg/mL); in that of `CC/N=c1/cc2oc3cc(NCCCN)c4ccccc4c3nc-2cc1C`, 30 µM (≈ 10.8 µg/mL). `CC/N=c1/cc2oc3cc(NCCCOC(=O)C(NC(=O)OC(C)(C)C)C(C)C)c4ccccc4c3nc-2cc1C` (stereo unspecified) yielded an MIC above 120 µM. On to `CC/N=c1/cc2oc3cc(NCCC(=O)NC(CCC(=O)OC)C(=O)OC)c4ccccc4c3nc-2cc1C` (stereo unspecified), for which the MIC worked out at 120 µM (≈ 63.9 µg/mL). The molecule `CC/N=c1/cc2oc3cc(NCCC(=O)O)c4ccccc4c3nc-2cc1C` registered an MIC of 15 µM (≈ 5.63 µg/mL).

`CC/N=c1/cc2oc3cc(NC(=O)C(NC(=O)OC(C)(C)C)C(C)C)c4ccccc4c3nc-2cc1C` (stereo unspecified) had an MIC of 60 µM (≈ 30.2 µg/mL). Turning to `C[N+](C)=c1ccc2nc3c(cc(Nc4ccccc4)c4ccccc43)oc-2c1`, the MIC is above 120 µM.

`CCCNc1cc2oc3c/c(=N/CC)c(C)cc-3nc2c2cc3ccccc3cc12` came in with an MIC of 15 µM (≈ 5.93 µg/mL). `CC/N=c1/cc2oc3cc(NCCC(=O)NCCCCC(NC(C)=O)C(=O)OC)c4ccccc4c3nc-2cc1C` (stereo unspecified) gave an MIC of 120 µM (≈ 67.2 µg/mL). With `CC[N+](CC)=c1ccc2nc3c(cc(N)c4ccccc43)oc-2c1` [NILE BLUE HYDROCHLORIDE], 60 µM was the least that counted as inhibitory (MIC).

A further experiment deals with Saccharomyces cerevisiae. Kind of experiment: Antifungal activity against Saccharomyces cerevisiae W303-1B at 0.5*10^4 initial cell density after 48 hrs by broth microdilution assay. The class given is functional. The gist of the method: as §1
`CC/N=c1/cc2oc3cc(NCCCC(=O)OCC)c4ccccc4c3nc-2cc1C` displayed an MIC of 7.5 µM (≈ 3.13 µg/mL). Turning to `CC/N=c1/cc2oc3cc(NCCCCl)c4ccccc4c3nc-2cc1C`, the MIC stood at 7.5 µM (≈ 2.85 µg/mL).
